High-throughput results: PubChem, Sanford-Burnham Center for Chemical Genomics
HKDC1 inh: blocks human hexokinase HKDC1 activity; 340,000 compounds, 0.16% hits; Q2TB90; AID 493160; inhibition, % at 20 µM; recombinant HKDC1, G6PDH/diaphorase resazurin coupled fluorescence;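 active = inhibition above about 35% when tested at 20 µM, limit read from the data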
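Test system: recombinant HKDC1 (HK5) hexokinase enzyme, produced in-house; Amount: enzyme 5 µg/mL final; Buffer or medium: Tris pH 8.0 buffer with MgCl2, Tween-20, BSA, BME; Reagent: glucose and ATP substrates; Doses: 20 µM test compound, 1% DMSO; Incubation: 90 min reaction incubation at room temperature, dark; Detection: resorufin fluorescence at 613 nm.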
Diaphorase inh: diaphorase inhibition or chemical oxidation counter-screen; inhibition, % at 20 µM; 190,000 compounds, 0.69% hits; AID 1217; diaphorase resazurin-to-resorufin fluorescence, NADH, 16 min; bacterial (C. kluyveri) enzyme, not human;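 active = primary screen inhibition at 20 µM above a set limit, cut at about 50% in these data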
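material = Clostridium kluyveri diaphorase enzyme | amount = 0.14 U/mL diaphorase, enzyme working solution | schedule = incubation 16 min, room temperature | detection = fluorescence of resorufin formed from resazurin, Ex 544/Em 590 nm | benchmarks = positive control minus NADH, DMSO neutral control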
Diaphorase act: counter-screen for diaphorase-based assays: diaphorase activators and chemical reducers. Diaphorase/resazurin coupled assay, resorufin fluorescence, 16 min; stronger effect = higher value; 1 = vehicle wells, 0 = NADH-free wells. activation factor at 20 µM. 190,000 compounds, 0.005% hits. AID 1229;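 active = diaphorase activity raised at least twofold by the compound at 20 µM; inactive = activation factor below 2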
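Assay system: Purified diaphorase enzyme from Clostridium kluyveri | Amount: Enzyme 0.07 U/mL final | Dosing: Compound 20 µM once, DMSO 1% | Timing: 16 min reaction at room temperature | Detection: Fluorescence, excitation 544 nm and emission 590 nm | Evaluation: Higher resorufin formation from activation or reduction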
G6PDH counter: L. mesenteroides G6PDH inhibition counter-screen | Purified L. mesenteroides G6PDH, diaphorase/resazurin coupled fluorescence, 45 min | inhibition, % at 5 µM | 200,000 compounds, 0.12% hits | AID 1020; in the data active = inhibition above about 50%
PfGluPho inh: PfG6PD (Plasmodium falciparum) enzyme inhibition; inhibition, % at 20 µM; 350,000 compounds, 0.78% hits; PfGluPho enzyme, NADPH resazurin-diaphorase fluorescence;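 active = inhibition reaching at least a set limit at 20 µM in the primary screen, cut at about 59% in these data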
HKDC1 act conf: confirmation of human HKDC1 activators; shares compounds with HKDC1 inh; recombinant HKDC1, G6PDH/diaphorase resazurin fluorescence; stronger effect = lower value; inhibition, % at 20 µM; 740 compounds, 14% hits;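 active = inhibition at or below a set negative limit, negative inhibition meaning the enzyme was activated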
PfG6PD confirm: PfG6PD inhibition, single-dose confirmed; shares compounds with PfGluPho inh; recombinant PfGluPho, NADPH-diaphorase-resazurin fluorescence; inhibition, % at 20 µM; 2,400 compounds, 34% hits;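 active = inhibition of at least 50% at 20 µM in any single replicate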
Diaph ctr 10uM: diaphorase inhibition or oxidation at 10 uM NADPH; shares compounds with PfGluPho inh; diaphorase-coupled resazurin reduction, fluorescence, NADPH 10 uM; inhibition, % at 20 µM; 820 compounds, 39% hits; AID 504862;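 active = average inhibition reaching 50% or more with the compound at 20 µM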;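 note: resorufin red fluorescence formed as diaphorase reduces resazurin using NADPH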
Diaphorase 30uM: diaphorase inhibition or oxidation at 30 uM NADPH. shares compounds with PfGluPho inh. Diaphorase/resazurin coupled assay, resorufin fluorescence. inhibition, % at 20 µM. 820 compounds, 29% hits. AID 504863;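 active = inhibition averaging 50% or more, tested at 20 µM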
A number is an active result; – = inactive; · = no result shown. An excerpt weighted towards active compounds, which were near 1.2% of everything screened.

SMILES	HKDC1 inh	Diaphorase inh	Diaphorase act	G6PDH counter	PfGluPho inh	HKDC1 act conf	others
O=C(COc1ccccc1)N1CCN(CC2CC=CCC2)CC1 (stereo not given)	–	·	·	·	–	·
NCCc1cc(O)c(O)cc1O	–	·	·	·	94.0	·	PfG6PD confirm=67.7;Diaph ctr 10uM=52.6;Diaphorase 30uM=–
O=C(O)c1cc[c]([Hg][Cl])cc1	–	·	·	·	121.8	·
CCN(CC)c1ccc(/C=C/[N+](=O)[O-])cc1	–	–	–	–	–	·
COc1cccc(N2C(=O)NC(=O)/C(=C/c3ccc([N+](=O)[O-])s3)C2=O)c1	–	·	·	·	82.7	·	PfG6PD confirm=–
COc1ccc(-n2c(CNCCc3ccc(C)cc3)nc3ccccc3c2=O)cc1	–	·	·	·	–	·
Oc1ccc2c3c1O[C@H]1[C@@H](O)CC[C@@]4(O)[C@@H](C2)N(CC2CCC2)CC[C@]314	–	·	·	·	–	·
CCOc1cccc(N2C(=O)/C(=C/c3ccco3)C(=O)NC2=S)c1	–	·	·	·	–	·
CC(=NNC(=S)N1CC2CCC(CC2)C1)c1nccs1	–	·	·	·	–	-42.1
O=[N+]([O-])/C=C/c1c(Cl)cccc1Cl	–	·	·	·	101.3	·
CC(=O)c1cn(CC(=O)NCCc2c[nH]c3ccccc23)c2ccccc12	–	·	·	·	–	·
CCN(CC)CCCNC(=O)c1c(O)c2ccccc2n(Cc2ccccc2)c1=O	83.3	–	–	–	–	-37.1
COc1cc2c(cc1OC)-c1c(OC)c(OC)cc3c1C(C2)N(C)CC3 (stereo not given)	–	–	–	–	68.4	·	PfG6PD confirm=–
CC1=C(/C=C/c2ccccc2)CCN(C)C1	–	–	–	–	–	·
CN(C)c1ccc(/C=C2/C(=N\O)C3CCN2CC3)cc1	–	·	·	·	–	·
CC(=O)CC(c1ccc2c(c1)OCO2)c1c(O)c2ccccc2oc1=O (stereo not given)	·	·	·	·	–	·
COC1=C(C)C(=O)C2=C(C1=O)C(CO)N1C(C#N)C3CC4C(C1C2N1CCOC41)N3C (stereo not given)	–	·	·	·	84.2	·
Cc1ccc(-c2nc(N3CCOCC3)s[n+]2-c2ccccc2)cc1	–	–	–	–	59.8	·	PfG6PD confirm=77.3;Diaph ctr 10uM=–;Diaphorase 30uM=–
Nc1c(Br)cc2c3c(cccc13)-c1ccccc1-2	70.5	·	·	·	125.2	–
O=P1(Oc2ccccc2)CC=C[C@H](COCc2ccccc2)O1 (stereo not given in full)	–	·	·	·	–	·
COc1ccccc1N1C(=O)NC(=O)/C(=C\c2cnn(-c3ccccc3)c2)C1=O	–	–	–	–	–	·
O=C1C(Cl)=CC(=Nc2ccc(O)cc2)C=C1Cl	–	·	·	·	115.7	·	PfG6PD confirm=110.6;Diaph ctr 10uM=93.3;Diaphorase 30uM=81.5
CN(C)c1nc(-c2ccccc2)[n+](C)s1	–	–	–	–	–	·
COc1ccc(CCN)cc1O	–	·	·	·	–	·
CC(NCc1ccc(Cl)c(Cl)c1)C(O)c1ccccc1 (stereo not given)	–	–	–	–	–	·
Oc1ccc(/C=N/NP(=S)(c2ccccc2)c2ccccc2)cc1O	–	58.1	–	–	–	·
COc1ccc(N2C(=O)NC(=O)/C(=C/c3ccc([N+](=O)[O-])s3)C2=O)cc1	–	·	·	·	–	·
Cc1cc(O)c2c(c1)C(=O)C13C(=C2O)C(=O)[C@H]2[C@@H](O)[C@@H]1[C@H]1[C@H](O)[C@@H]3C(=O)C3=C(O)c4c(O)cc(C)cc4C(=O)C312 (stereo not given in full)	67.4	·	·	·	–	·
CC(=O)c1ccc2c(c1)C1C(Cl)C(Sc3ccccc3[N+](=O)[O-])CC1C(C(=O)O)N2 (stereo not given)	–	66.3	–	–	–	·
O=[As](O)(O)c1ccc(N=Nc2ccc(O)cc2)cc1	–	·	·	·	–	·
